Data from ChEMBL document CHEMBL1121394, “Oxytocin and lysine-vasopressin with N5,N5-dialkylglutamine in the 4 position: effect of introducing sterically hindered groups into the hydrophilic cluster of neurohypophyseal hormones” (1980).

Tests used:
[1] = species: Gallus gallus; assay: Compound was tested in vitro for avain vasopressor activity; format: functional; conditions: in the assay text read “vasodepressor” for “vasopressor”
In short: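 Vasodepressor assay in conscious White Leghorn roosters (Coon method, modified). Where activity was measurable, Schild four-point design with at least ten determinations on three animals.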

[2] = species: Rattus norvegicus; assay: Compound was tested in vitro for antidiuretic activity in rat; format: functional, Urine; conditions: in the assay text read “in vivo” for “in vitro”
In short: (§1)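 Anesthetized male Sprague-Dawley rats. Where activity was measurable, Schild four-point design with at least ten determinations on three animals.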

[3] = species: Rattus norvegicus; assay: Compound was tested in vitro for pressor activity on rat; format: functional; conditions: in the assay text read “in vivo” for “in vitro”; in short: as §1
[4] = species: Rattus norvegicus; assay: Compound was tested in vitro for uterotonic activity in rat; format: functional
In short: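 Isolated uterine horns from virgin rats in natural estrus (Holton method as modified by Munsick), Mg2+-free van Dyke-Hastings solution as bath. Where activity was measurable, Schild four-point design with at least ten determinations on three animals.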

[5] = species: Rattus norvegicus; assay: Compound was tested for percent maximum uterotonic response; format: functional
In short: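 Isolated uterine horns from virgin rats in natural estrus, bathed in Mg2+-free van Dyke-Hastings solution. Dose-response by individual injection, doses raised geometrically in 0.5 log10 steps until a maximal response was reached.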

CC[C@H](C)[C@@H]1NC(=O)[C@H](Cc2ccc(O)cc2)NC(=O)[C@@H](N)CSSC[C@@H](C(=O)N2CCC[C@H]2C(=O)N[C@@H](CC(C)C)C(=O)NCC(N)=O)NC(=O)[C@H](CC(N)=O)NC(=O)[C@H](CCC(N)=O)NC1=O [OXYTOCIN]
Activity [1]: 507 mg
Activity [2]: 3.1 mg
Activity [3]: 2.7 mg
Activity [4]: 546 mg
Max uterotonic response [5]: 100%
